The values that follow come from ChEMBL document CHEMBL1134208, “Controlled drug release: new water-soluble prodrugs of an HIV protease inhibitor” (Bioorg Med Chem Lett, 2001).

In brackets after ≈: the same amount, converted by molar mass.

Holding throughout (format): ADME
Series [1] in a line: Time required for 50% release of KNI-727 at 37 degree celsius. The essentials: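 Prodrug added from a 0.5 mM DMSO stock to PBS (pH 7.4) and incubated at 37 °C. Aliquots taken at successive time points were injected directly onto HPLC with detection at 230 nm. Loss of prodrug and appearance of released parent were followed over time to give the half-life of release.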
The nature of series [2]: Water solubility of prodrug was determined relative to KNI-727. Conditions: buffer. The method, boiled down:
(§1)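 Prodrug solution was passed through a membrane filter, and the dissolved prodrug concentration was then quantified by HPLC. Solubility was set against that of the parent drug measured the same way.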

A short description of series [3]: Water solubility of prodrug was determined. Conditions: buffer. The essentials:
as §1

As to `Cc1cccc(C)c1OCC(=O)N[C@@H](Cc1ccccc1)[C@H](OC(=O)CCC(=O)NCCN)C(=O)N1CSC(C)(C)[C@H]1C(=O)NC(C)(C)C.Cl`, in series [1], the T1/2 is 0.35 h. Further, the Solubility (in general, the concentration that dissolves in the medium under given conditions) in series [2] came out at 10400 mg/mL; in series [3], 115.4 mg/mL.
`Cc1cccc(C)c1OCC(=O)N[C@@H](Cc1ccccc1)[C@H](OC(=O)CCC(=O)NCC(=O)O)C(=O)N1CSC(C)(C)[C@H]1C(=O)NC(C)(C)C` yielded a T1/2 in series [1] of 18.7 h. In addition, the Relative solubility in series [2] was determined as 6.6. In addition, the Solubility in series [3] is 0.0735 mg/mL (≈ 103 µM).
`Cc1cccc(C)c1OCC(=O)N[C@@H](Cc1ccccc1)[C@H](OC(=O)CCCC(=O)NCCN)C(=O)N1CSC(C)(C)[C@H]1C(=O)NC(C)(C)C.Cl` registered a T1/2 in series [1] of 28 h. The Solubility came out at 5130 mg/mL in series [2] and 56.9 mg/mL in series [3].
In series [1], `Cc1cccc(C)c1OCC(=O)N[C@@H](Cc1ccccc1)[C@H](OC(=O)CCC(=O)NCCC(=O)O)C(=O)N1CSC(C)(C)[C@H]1C(=O)NC(C)(C)C` had a T1/2 of 16.8 h.
`Cc1cccc(C)c1OCC(=O)N[C@@H](Cc1ccccc1)[C@H](OC(=O)CCC(=O)NCC(N)=O)C(=O)N1CSC(C)(C)[C@H]1C(=O)NC(C)(C)C` gave a T1/2 in series [1] of 0.333 h. Further, in series [2], the Relative solubility was determined as 18.9. Further, in series [3], the Solubility came out at 0.21 mg/mL (≈ 295 µM).
On to `Cc1cccc(C)c1OCC(=O)N[C@@H](Cc1ccccc1)[C@H](OC(=O)CCC(=O)NCCN(C)C)C(=O)N1CSC(C)(C)[C@H]1C(=O)NC(C)(C)C.Cl`, for which, in series [1], the T1/2 came out at 0.183 h. Moreover, in series [3], the Solubility was determined as 171.5 mg/mL.
The compound `Cc1cccc(C)c1OCC(=O)N[C@@H](Cc1ccccc1)[C@H](OC(=O)CCC(=O)NCc1ccccc1)C(=O)N1CSC(C)(C)[C@H]1C(=O)NC(C)(C)C.Cl` gave a T1/2 in series [1] of 8.8 h. For the same compound, the Solubility in series [3] was below 0.0111 mg/mL.
In turn, `Cc1cccc(C)c1OCC(=O)N[C@@H](Cc1ccccc1)[C@H](OC(=O)CC(C)(C)C(=O)NCCN)C(=O)N1CSC(C)(C)[C@H]1C(=O)NC(C)(C)C.Cl` displayed a T1/2 in series [1] below 0.017 h. The Solubility in series [2] worked out at 12300 mg/mL; in series [3], 136.7 mg/mL.
`Cc1cccc(C)c1OCC(=O)N[C@@H](Cc1ccccc1)[C@H](OC(=O)CCC(N)=O)C(=O)N1CSC(C)(C)[C@H]1C(=O)NC(C)(C)C`: the T1/2 in series [1] worked out at 16 h. The Relative solubility in series [2] turned out to be 8.1. Further, in series [3], the Solubility was 0.0895 mg/mL (≈ 137 µM).
